According to ChEMBL document CHEMBL1124034, “Adenosine deaminase inhibitors. Synthesis and biological activity of deaza analogues of erythro-9-(2-hydroxy-3-nonyl)adenine” (J Med Chem, 1988):

Key:
KB [1] = test: In vitro antitumor activity against human KB cell line at 144 h; type: functional; conditions: read-out: ID50 (the source's name)
Method in brief: (§1)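 Human HeLa (cervix carcinoma) and KB (oral epidermoid carcinoma) monolayers in Eagle's MEM with nonessential amino acids, Earle's BSS, 10% fetal calf serum and penicillin/streptomycin/kanamycin. Exponentially growing cells (5×10^5) were exposed to varying drug concentrations for 72 or 144 h and counted by Coulter counter. ID50 is the concentration giving 50% growth inhibition versus untreated controls.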

HeLa [2] = test: In vitro antitumor activity against human HeLa cell line at 72 h; type: functional; conditions: read-out: ID50 (the source's name); method in brief: as §1
HeLa [3] = test: In vitro antitumor activity against human HeLa cell line at 144 h; type: functional; conditions: read-out: ID50 (the source's name); method in brief: as §1
P388 [4] = test: In vitro antitumor activity against murine doxorubicin resistant P388 cell line at 72 h; type: functional; conditions: Mus musculus, P388, 72 h; read-out: ID50 (the source's name)
KB [5] = test: In vitro antitumor activity against human KB cell line at 72 h; type: functional; conditions: read-out: ID50 (the source's name); method in brief: as §1
Adenosine deaminase [6] = target: T1, Adenosine deaminase (Homo sapiens, UniProt P00813); test: Inhibition constant (Ki) against Human erythrocyte adenosine deaminase
T1 sequence (P00813 whole entry): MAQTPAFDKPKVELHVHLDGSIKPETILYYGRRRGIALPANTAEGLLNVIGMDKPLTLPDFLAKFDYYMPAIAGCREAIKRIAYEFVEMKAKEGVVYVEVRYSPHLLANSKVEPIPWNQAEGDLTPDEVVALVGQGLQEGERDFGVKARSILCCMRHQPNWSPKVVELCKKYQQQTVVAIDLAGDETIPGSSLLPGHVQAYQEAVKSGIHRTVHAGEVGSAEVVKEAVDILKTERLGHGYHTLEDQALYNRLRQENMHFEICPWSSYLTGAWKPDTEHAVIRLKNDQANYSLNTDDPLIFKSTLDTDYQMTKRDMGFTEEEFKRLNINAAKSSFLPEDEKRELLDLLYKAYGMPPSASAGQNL

P388 [7] = test: In vitro antitumor activity against murine P388 cell line at 72 h; type: functional; conditions: Mus musculus, P388, 72 h; read-out: ID50 (the source's name)
L1210 = test: In vitro antitumor activity against murine L1210 cell line at 72 h; type: functional; conditions: Mus musculus, L1210, 72 h; read-out: ID50 (the source's name)
HeLa [8] = test: In vitro antitumor activity against human HeLa cell line at 144 hr; type: functional; conditions: read-out: ID50 (the source's name); method in brief: as §1
Adenosine deaminase [9] = target: T2, Adenosine deaminase (Bos taurus, UniProt P56658); test: Inhibition constant (Ki) against calf intestine adenosine deaminase
T2 sequence (P56658 whole entry): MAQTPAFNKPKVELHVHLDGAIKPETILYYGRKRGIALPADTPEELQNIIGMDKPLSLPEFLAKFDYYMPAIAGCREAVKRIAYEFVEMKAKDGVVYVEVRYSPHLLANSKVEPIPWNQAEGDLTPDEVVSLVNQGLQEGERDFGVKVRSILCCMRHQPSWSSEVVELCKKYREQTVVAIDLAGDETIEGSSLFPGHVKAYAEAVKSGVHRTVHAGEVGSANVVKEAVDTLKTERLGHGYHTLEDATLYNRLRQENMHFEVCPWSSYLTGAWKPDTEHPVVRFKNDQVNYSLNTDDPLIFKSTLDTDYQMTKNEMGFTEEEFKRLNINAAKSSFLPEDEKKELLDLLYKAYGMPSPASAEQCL

P388 [10] = test: In vitro antitumor activity against murine doxorubicin-resistant P388 cell line at 72 h; type: functional; conditions: Mus musculus, P388, 72 h; read-out: ID50 (the source's name)

Row | Compound | IC50 (KB [1]) [µM] | IC50 (HeLa [2]) [µM] | IC50 (KB [5]) [µM] | Ki (Adenosine deaminase [6]) [µM] | IC50 (P388 [7]) [µM] | IC50 (L1210) [µM] | IC50 (HeLa [8]) [µM] | Ki (Adenosine deaminase [9]) [µM] | IC50 (P388 [10]) [µM] | IC50 (HeLa [3]) [µM] | IC50 (P388 [4]) [µM]
1 | CCCCCCC(C(C)O)n1cnc2c(N)ccnc21 (centres undefined) | 30 | 112 | 49.1 | 0.12 | 98.2 | 49.1 | – | – | – | 21.8 | 38.2
2 | CCCCCCC(C(C)O)n1cnc2c(N)nccc21 (centres undefined) | 5.5 | 142 | 31.9 | 0.0063 | 21.8 | 18.6 | – | – | – | 18.6 | 19.2
3 | CCCCCCC(C(C)O)n1cnc2c(N)cccc21 (centres undefined) | 30.1 | 38.3 | 32.8 | 15 | 62.9 | 26.8 | 18.6 | 71 | 47.9 | – | –

Further lines, with some results ahead:

Row | IC50 (KB [1]) [µM] | IC50 (HeLa [2]) [µM] | IC50 (KB [5]) [µM] | Ki (Adenosine deaminase [6]) [µM] | IC50 (P388 [7]) [µM] | IC50 (L1210) [µM] | IC50 (HeLa [8]) [µM] | Ki (Adenosine deaminase [9]) [µM] | IC50 (P388 [10]) [µM] | Compound | IC50 (HeLa [3]) [µM] | IC50 (P388 [4]) [µM]
4 | 25.4 | 46 | 89.8 | – | 12.7 | 23.6 | 27.7 | – | 10.8 | Nc1ncnc2c1ncn2[C@@H]1O[C@H](CO)[C@@H](O)[C@@H]1O [VIDARABINE] | – | –
5 | 46.3 | 179 | 81.6 | 0.0043 | 27.2 | 22.9 | – | – | – | CCCCCC[C@@H]([C@@H](C)O)n1cnc2c(N)ncnc21 [EHNA] | 23.4 | 13.4
6 | 8.5 | 60.4 | 20.7 | 180 | 20.7 | 18.4 | – | 400 | – | CCCCCCC(C(C)O)n1ccc2c(N)ncnc21 (centres undefined) | 4.7 | 3.8
